As usually defined, the inhibition is how much of the control response was suppressed. As usually defined, the IC50 is the concentration that gives 50% inhibition.

For two compounds, inhibition and IC50 results are on record in ChEMBL document CHEMBL4190262, “Tuning of β-glucosidase and α-galactosidase inhibition by generation and in situ screening of a library of pyrrolidine-triazole hybrid molecules” (Eur J Med Chem, 2017).

For one assay, the species on record is Bos taurus. The assay can be described thus: Inhibition of bovine kidney alpha-L-fucosidase at 1 mM using p-nitrophenyl glycopyranoside preincubated for 5 mins followed by substrate addition measured after 20 mins by visible absorption spectroscopic method relative to control. In outline: (§1)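 Test compound at 1 mM in well. Mix: 0.01–0.5 units/mL enzyme plus 10 mM p-nitrophenyl glycopyranoside (aqueous solution), buffered to the enzyme's optimal pH. Enzyme and inhibitor preincubated 5 min at rt. Substrate then added and incubated 20 min at 37 °C. Stopped with sodium borate (pH 9.8). p-Nitrophenolate read at 405 nm. Duplicates averaged.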

Another assay has as its system Prunus dulcis. The assay can be described thus: Inhibition of almond beta-glucosidase at 1 mM using p-nitrophenyl glycopyranoside preincubated for 5 mins followed by substrate addition measured after 20 mins by visible absorption spectroscopic method relative to control. In outline:
as §1

In assay [1] the target is Beta-galactosidase (Escherichia coli) (UniProt Q8VNN2). The assay can be described thus: Inhibition of Escherichia coli beta-galactosidase at 1 mM using p-nitrophenyl glycopyranoside preincubated for 5 mins followed by substrate addition measured after 20 mins by visible absorption spectroscopic method relative to control. In outline: as §1
Beta-galactosidase (Escherichia coli), sequence (Q8VNN2 whole entry, looked up): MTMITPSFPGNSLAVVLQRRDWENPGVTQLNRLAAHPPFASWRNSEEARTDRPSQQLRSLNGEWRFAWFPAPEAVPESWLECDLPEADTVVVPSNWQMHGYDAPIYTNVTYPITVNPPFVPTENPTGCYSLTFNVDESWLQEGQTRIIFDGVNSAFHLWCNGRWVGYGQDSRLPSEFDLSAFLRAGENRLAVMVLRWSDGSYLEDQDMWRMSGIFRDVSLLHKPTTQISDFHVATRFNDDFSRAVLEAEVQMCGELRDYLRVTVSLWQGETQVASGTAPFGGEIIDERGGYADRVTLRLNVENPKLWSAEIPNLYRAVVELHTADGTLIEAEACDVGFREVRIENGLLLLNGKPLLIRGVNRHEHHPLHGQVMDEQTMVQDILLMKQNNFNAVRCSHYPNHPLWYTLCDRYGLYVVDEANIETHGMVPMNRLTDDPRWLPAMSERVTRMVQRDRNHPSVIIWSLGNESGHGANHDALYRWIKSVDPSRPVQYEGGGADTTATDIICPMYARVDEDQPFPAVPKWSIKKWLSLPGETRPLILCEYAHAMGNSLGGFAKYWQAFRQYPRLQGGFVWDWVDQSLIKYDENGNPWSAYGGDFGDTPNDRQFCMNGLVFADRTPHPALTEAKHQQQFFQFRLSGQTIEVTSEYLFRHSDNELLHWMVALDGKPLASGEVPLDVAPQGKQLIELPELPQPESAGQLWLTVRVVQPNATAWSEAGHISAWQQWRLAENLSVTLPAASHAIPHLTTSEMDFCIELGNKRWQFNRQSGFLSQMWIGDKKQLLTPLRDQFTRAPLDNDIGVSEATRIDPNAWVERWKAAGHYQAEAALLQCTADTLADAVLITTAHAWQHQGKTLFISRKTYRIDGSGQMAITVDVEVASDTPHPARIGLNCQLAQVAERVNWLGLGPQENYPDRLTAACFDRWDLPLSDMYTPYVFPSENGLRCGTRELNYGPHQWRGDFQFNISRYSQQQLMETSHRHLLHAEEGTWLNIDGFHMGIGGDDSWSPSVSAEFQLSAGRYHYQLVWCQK
The next assay has as its system Aspergillus niger. The assay can be described thus: Inhibition of Aspergillus niger amyloglucosidase at 1 mM using p-nitrophenyl glycopyranoside preincubated for 5 mins followed by substrate addition measured after 20 mins by visible absorption spectroscopic method relative to control. An outline of the steps:
as §1

In the next assay the test system is Cornu aspersum. The assay can be described thus: Inhibition of snail beta-mannosidase at 1 mM using p-nitrophenyl glycopyranoside preincubated for 5 mins followed by substrate addition measured after 20 mins by visible absorption spectroscopic method relative to control. An outline of the steps: as §1
In assay [2] the target is T1, Lysosomal acid glucosylceramidase (Homo sapiens, UniProt P04062).
T1 sequence (P04062 whole entry): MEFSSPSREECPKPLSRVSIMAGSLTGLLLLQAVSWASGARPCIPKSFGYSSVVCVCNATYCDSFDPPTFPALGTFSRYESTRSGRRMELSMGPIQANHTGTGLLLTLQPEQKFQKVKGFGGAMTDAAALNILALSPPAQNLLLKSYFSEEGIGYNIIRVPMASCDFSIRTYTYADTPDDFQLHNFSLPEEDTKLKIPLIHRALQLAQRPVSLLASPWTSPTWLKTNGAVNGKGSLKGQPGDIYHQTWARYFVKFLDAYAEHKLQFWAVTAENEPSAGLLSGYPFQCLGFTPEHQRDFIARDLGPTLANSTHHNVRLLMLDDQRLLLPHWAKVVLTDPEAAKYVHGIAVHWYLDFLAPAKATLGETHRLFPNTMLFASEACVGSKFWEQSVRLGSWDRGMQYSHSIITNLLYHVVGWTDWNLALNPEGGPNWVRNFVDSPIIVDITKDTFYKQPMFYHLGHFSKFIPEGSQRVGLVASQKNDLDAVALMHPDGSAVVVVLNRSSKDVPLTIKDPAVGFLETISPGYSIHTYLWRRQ
In words: Inhibition of human lysosomal beta-glucocerebrosidase using 4-methylumbelliferyl-beta-D-glucopyranoside as substrate preincubated for 45 mins followed by substrate addition measured after 30 mins by fluorescence spectroscopic method. An outline of the steps:
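Enzyme in 100 mM McIlvaine buffer pH 5.2 with 0.25% sodium taurocholate and 0.1% Triton X-100, with inhibitor. Preincubated at 0 °C for 45 min, then started with 3 mM 4-methylumbelliferyl glycoside substrate solution and incubated 30 min at 37 °C. Stopped with 400 mM glycine-NaOH pH 10.6. 4-Methylumbelliferone fluorescence read at ex 362/em 450 nm.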

The next assay concerns the target T2, Beta-galactosidase (Bos taurus, UniProt Q58D55).
T2 sequence (Q58D55 whole entry): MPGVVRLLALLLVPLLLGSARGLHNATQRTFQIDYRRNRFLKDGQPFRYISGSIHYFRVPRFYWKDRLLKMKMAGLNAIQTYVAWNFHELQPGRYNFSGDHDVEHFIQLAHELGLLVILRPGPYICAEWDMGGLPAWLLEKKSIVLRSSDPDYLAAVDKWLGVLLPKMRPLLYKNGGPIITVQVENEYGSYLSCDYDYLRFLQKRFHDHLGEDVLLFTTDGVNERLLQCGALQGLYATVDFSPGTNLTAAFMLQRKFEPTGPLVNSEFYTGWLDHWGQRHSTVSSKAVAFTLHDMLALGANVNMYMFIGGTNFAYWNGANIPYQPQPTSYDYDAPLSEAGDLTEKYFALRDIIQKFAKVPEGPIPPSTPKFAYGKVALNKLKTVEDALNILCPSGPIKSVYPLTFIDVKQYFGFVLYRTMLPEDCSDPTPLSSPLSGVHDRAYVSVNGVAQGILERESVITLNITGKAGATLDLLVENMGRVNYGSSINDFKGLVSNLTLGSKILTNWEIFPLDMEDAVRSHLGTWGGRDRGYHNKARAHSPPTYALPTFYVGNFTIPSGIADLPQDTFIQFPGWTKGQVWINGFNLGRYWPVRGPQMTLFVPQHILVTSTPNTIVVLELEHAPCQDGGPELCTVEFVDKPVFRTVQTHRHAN
The assay can be described thus: Inhibition of bovine liver beta-galactosidase using p-nitrophenyl glycopyranoside preincubated for 5 mins followed by substrate addition measured after 20 mins by visible absorption spectroscopic method. In outline:
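IC50 determined only for compounds giving ≥80% inhibition at 1 mM, read from plots of % inhibition versus inhibitor concentration. p-Nitrophenyl glycopyranoside substrate (10 mM solution) at the enzyme's optimal pH, with 0.01–0.5 units/mL enzyme. 5 min rt preincubation with enzyme, then 20 min at 37 °C. Borate stop (pH 9.8), absorbance at 405 nm. Duplicates averaged.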

Calls of active or inactive are those of the source. The calls are words filed in the database; no cut-off is given here.

Regarding `O[C@@H]1[C@H](O)CN[C@@H]1Cn1cc(-c2ccccc2)nn1`, the inhibition in the assay listed under Bos taurus was 17%; in the assay with Prunus dulcis it was less than 53%. Besides, the inhibition entry (in assay [1]; in the assay on Aspergillus niger; in the assay with Cornu aspersum) was “inactive” in each case. Further, the concentration for half-maximal inhibition (IC50) in assay [2] was 28 µM; on Beta-galactosidase it was 173 µM.
As for `O[C@@H]1[C@H](O)CN[C@H]1Cn1cc(-c2ccccc2)nn1`, the inhibition in the assay listed under Bos taurus came to 40%; in the assay on Prunus dulcis it was 97%; with Aspergillus niger, 38%. The inhibition result (in assay [1]; in the assay with Cornu aspersum) was “inactive” each time. Also, the IC50 in assay [2] turned out to be 11 µM; at Beta-galactosidase it was 458 µM.
